Published values gathered from unrelated publications.
Compare with care: the assays were run in different laboratories.
Read-out: cell growth or viability

The inhibition of `CCOC(=O)c1cn(CC(c2cn(C)c3ccc(C)cc23)c2cn(C)c3ccc(C)cc23)c(C)c1C(=O)OC` is reported as 9.5% (HaCaT; MTS; 20 µM; 24 h).
`CC(C)=CCC[C@](C)(O)[C@H]1CC[C@]2(C)[C@@H]1[C@H](O)C[C@@H]1[C@@]3(C)CC[C@H](O[C@@H]4O[C@H](CO)[C@@H](O)[C@H](O)[C@H]4O[C@@H]4O[C@H](CO)[C@@H](O)[C@H](O)[C@H]4O)C(C)(C)[C@@H]3CC[C@]12C` has an IC80 of over 100000 nM (NCI-H358; MTT; 72 h).
The GI50 of `COc1ccc(-c2ccc(-c3ccc(C(=N)N)nc3)s2)cc1Cl` is reported as 1700 nM (SNB-19; SRB).
The IC50 of `Cc1cc(C)cc(COc2cc3c(cc2OCc2cc(C)cc(C)c2)[C@H]2C[C@](O)(Cc4cn(Cc5ccc(Cl)c(Cl)c5)nn4)C[C@H](C)N2CC3)c1` is reported as 606 nM (ASPC1; MTT).
With `Cc1cc(Nc2ncc(Cl)c(Nc3ccccc3S(=O)(=O)C(C)C)n2)c(OC(C)C)cc1C1CCNCC1` the inhibition was 62.4% (KARPAS-299; MTT; 0.06173 µg/mL; 72 h).
`Cc1cc(C)cc(COc2cc3c(cc2OCc2cc(C)cc(C)c2)[C@H]2C[C@](O)(Cc4cn(CCOCCOCCOCC(=O)N[C@H](C(=O)N5C[C@H](O)C[C@H]5C(=O)NCc5ccc(-c6scnc6C)cc5)C(C)(C)C)nn4)C[C@H](C)N2CC3)c1` has an IC50 of 730 nM (ASPC1; MTT).
With `COc1cc(-c2ccc(-c3ccc(C(=N)N)nc3)s2)cc(OC)c1OC` the GI50 was 1590 nM (CAKI-1).
`COC(C)(C)CCC[C@](C)(O)[C@H]1CC[C@]2(C)[C@@H]1[C@H](O)C[C@@H]1[C@@]3(C)CC[C@H](O)C(C)(C)[C@@H]3CC[C@]12C` has an IC80 of 81700 nM (NCI-H358; MTT; 72 h).
`C[C@@H](Oc1cc(-c2cnn(C3CCNCC3)c2)cnc1N)c1c(Cl)ccc(F)c1Cl` has an inhibition of 85.2% (KARPAS-299; MTT; 1 µg/mL; 72 h).
`Cc1ccc(Cn2cc(C[C@@]3(O)C[C@@H]4c5cc(OCc6cc(C)cc(C)c6)c(OCc6cc(C)cc(C)c6)cc5CCN4[C@@H](C)C3)nn2)cc1` has an IC50 of 560 nM (ASPC1; MTT).
For `CCOC(=O)c1c(C)ncn1CC(c1cn(C)c2ccc([N+](=O)[O-])cc12)c1cn(C)c2ccc([N+](=O)[O-])cc12`, the inhibition was 3.7% (HaCaT; MTS; 20 µM; 24 h).
For `Cc1cc(C)cc(COc2cc3c(cc2OCc2cc(C)cc(C)c2)C2CC(O)(Cc4cn(CCOCCOCCOCCOc5ccc6c(c5)C(=O)N(C5CCC(=O)NC5=O)C6=O)nn4)CC(C)N2CC3)c1` (stereo not drawn), the IC50 was 1120 nM (ASPC1; MTT).
`COC(=O)c1c(C)ncn1CC(c1cn(C)c2ccccc12)c1cn(C)c2ccccc12` gave an inhibition of 12.6% (HaCaT; MTS; 20 µM; 24 h).
With `C=CC(=O)Nc1ccc(Cn2cc(C[C@@]3(O)C[C@@H]4c5cc(OCc6cc(C)cc(C)c6)c(OCc6cc(C)cc(C)c6)cc5CCN4[C@@H](C)C3)nn2)cc1` the IC50 was 481 nM (ASPC1; MTT).
`CCCCCCCCCCCCCCCCOP(=O)([O-])OCC[N+](C)(C)C` has an inhibition of 45.5% (HaCaT; MTS; 20 µM; 24 h).
For `COc1cc(Nc2nccc(-c3cnn4nc(OC)ccc34)n2)cc(C(F)(F)F)c1`, the IC50 was over 3000 nM (HCC1569; ATP luminescence).
`Cc1c(-c2cccc(C(F)(F)F)c2)sc2[nH]c(=O)n([C@H](C)c3cccc4ccccc34)c(=O)c12` has an inhibition of over 80% (HCC827; 10 µM).
`COC(=O)c1c(C)ncn1CC(c1c[nH]c2cc(Br)ccc12)c1c[nH]c2cc(Br)ccc12` gave an inhibition of 28.8% (HaCaT; MTS; 20 µM; 24 h).
For `Cc1cc(C)cc(COc2cc3c(cc2OCc2cc(C)cc(C)c2)[C@H]2C[C@](O)(Cc4cn(CC5CC5)nn4)C[C@H](C)N2CC3)c1`, the IC50 was 612 nM (ASPC1; MTT).
With `CN1C[C@H](C(=O)N[C@]2(C)O[C@@]3(O)[C@@H]4CCCN4C(=O)[C@H](Cc4ccccc4)N3C2=O)C[C@@H]2c3cccc4[nH]cc(c34)C[C@H]21` the EC50 was 80000 nM (WI-38; MTT; 72 h).
`Cc1cc(C)cc(COc2cc3c(cc2OCc2cc(C)cc(C)c2)C2CC(O)(Cc4cn(CCCCCCNc5ccc6c(c5)C(=O)N(C5CCC(=O)NC5=O)C6=O)nn4)CC(C)N2CC3)c1` (stereo not drawn) has an IC50 of 1230 nM (ASPC1; MTT).
For `CC(C)C[C@H](NC(=O)[C@H](Cc1ccccc1)NC(=O)c1cnccn1)B(O)O`, the IC50 was 17 nM (HEC-1-A; ATP luminescence).
`Cc1cc(C)cc(COc2cc3c(cc2OCc2cc(C)cc(C)c2)[C@H]2C[C@](O)(Cc4cn(Cc5cccnc5)nn4)C[C@H](C)N2CC3)c1` gave an IC50 of 674 nM (ASPC1; MTT).
`COc1cccc(Oc2ccccc2NC(=O)CNC(=O)c2cccc3ccccc23)c1` has a GI50 of 617 nM (SNB-19; SRB; 48 h).
